Results: ChEMBL document CHEMBL1255475, “Mutant prevention concentrations of four carbapenems against gram-negative rods” (2010)
≈ marks a conversion by molar mass, not a printed value.

How the values were obtained:
Format in all cases: functional
Klebsiella pneumoniae [1] = assay: Antibacterial activity against beta-lactamase-positive ESBL-positive Klebsiella pneumoniae E475 assessed as mutant prevention concentration after overnight incubation
Procedure, shortened: (§1)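 Overnight growth on blood trypticase soy agar (35°C, air) was resuspended in 0.9% saline and counted on drug-free Mueller-Hinton agar. […] Colonies were retested by agar dilution to confirm mutants. MPC was the lowest concentration preventing resistant-mutant growth.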

Acinetobacter baumannii [2] = assay: Antibacterial activity against Acinetobacter baumannii A890 assessed as mutant prevention concentration after overnight incubation
Klebsiella pneumoniae [3] = assay: Antibacterial activity against beta-lactamase-positive ESBL-negative Klebsiella pneumoniae E472 incubated up to 7 days by agar dilution method; details: E472, 168 h
Klebsiella pneumoniae [4] = assay: Antibacterial activity against beta-lactamase-positive ESBL-negative Klebsiella pneumoniae E480 incubated up to 7 days by agar dilution method; details: E480, 168 h
Escherichia coli [5] = assay: Antibacterial activity against beta-lactamase-positive ESBL-positive Escherichia coli E451 incubated up to 7 days by agar dilution method; details: E451, 168 h
Procedure, shortened: (§2)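 MIC by CLSI agar dilution, with quality-control strains in each run. Beta-lactamase status was set by 30 μg cefazolin Kirby-Bauer disk diffusion. ESBL status was set by cefotaxime and ceftazidime disks (30 μg) with and without clavulanic acid (10 μg).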

Pseudomonas aeruginosa [6] = assay: Antibacterial activity against Pseudomonas aeruginosa P356 assessed as mutant prevention concentration after overnight incubation
Acinetobacter baumannii [7] = assay: Antibacterial activity against Acinetobacter baumannii A849 assessed as mutant prevention concentration after overnight incubation
Klebsiella pneumoniae [8] = assay: Antibacterial activity against beta-lactamase-negative Klebsiella pneumoniae E420 incubated up to 7 days by agar dilution method; details: E420, 168 h; procedure, shortened: as §2
Acinetobacter baumannii [9] = assay: Antibacterial activity against Acinetobacter baumannii A891 assessed as mutant prevention concentration after overnight incubation
Pseudomonas aeruginosa [10] = assay: Antibacterial activity against Pseudomonas aeruginosa P322 assessed as mutant prevention concentration after overnight incubation
Pseudomonas aeruginosa [11] = assay: Antibacterial activity against Pseudomonas aeruginosa P353 assessed as mutant prevention concentration after overnight incubation
Pseudomonas aeruginosa [12] = assay: Antibacterial activity against Pseudomonas aeruginosa P332 assessed as mutant prevention concentration after overnight incubation
Pseudomonas aeruginosa [13] = assay: Antibacterial activity against Pseudomonas aeruginosa P320 assessed as mutant prevention concentration after overnight incubation
Escherichia coli [14] = assay: Antibacterial activity against beta-lactamase-positive ESBL-negative Escherichia coli E430 incubated up to 7 days by agar dilution method; details: E430, 168 h; procedure, shortened: as §2
Escherichia coli [15] = assay: Antibacterial activity against beta-lactamase-negative Escherichia coli E347 incubated up to 7 days by agar dilution method; details: E347, 168 h
Acinetobacter baumannii [16] = assay: Antibacterial activity against Acinetobacter baumannii A885 assessed as mutant prevention concentration after overnight incubation
Klebsiella pneumoniae [17] = assay: Antibacterial activity against beta-lactamase-negative Klebsiella pneumoniae E418 assessed as mutant prevention concentration after overnight incubation; procedure, shortened: as §1
Klebsiella pneumoniae [18] = assay: Antibacterial activity against beta-lactamase-negative Klebsiella pneumoniae E359 incubated up to 7 days by agar dilution method; details: E359, 168 h
Klebsiella pneumoniae [19] = assay: Antibacterial activity against beta-lactamase-positive ESBL-negative Klebsiella pneumoniae E474 assessed as mutant prevention concentration after overnight incubation; procedure, shortened: as §1
Escherichia coli [20] = assay: Antibacterial activity against beta-lactamase-positive ESBL-negative Escherichia coli E412 assessed as mutant prevention concentration after overnight incubation; procedure, shortened: as §1
Escherichia coli [21] = assay: Antibacterial activity against beta-lactamase-positive ESBL-negative Escherichia coli E483 […] by agar dilution method
Klebsiella pneumoniae [22] = assay: Antibacterial activity against beta-lactamase-positive ESBL-negative Klebsiella pneumoniae E473 incubated up to 7 days by agar dilution method; details: E473, 168 h
Acinetobacter baumannii [23] = assay: Antibacterial activity against Acinetobacter baumannii A884 assessed as mutant prevention concentration after overnight incubation
Escherichia coli [24] = assay: Antibacterial activity against beta-lactamase-negative Escherichia coli E345 incubated up to 7 days by agar dilution method; details: E345, 168 h
Acinetobacter baumannii [25] = assay: Antibacterial activity against Acinetobacter baumannii A908 assessed as mutant prevention concentration after overnight incubation
Escherichia coli [26] = assay: Antibacterial activity against beta-lactamase-negative Escherichia coli E350 assessed as mutant prevention concentration after overnight incubation
Klebsiella pneumoniae [27] = assay: Antibacterial activity against beta-lactamase-negative Klebsiella pneumoniae E417 assessed as mutant prevention concentration after overnight incubation
Klebsiella pneumoniae [28] = assay: Antibacterial activity against beta-lactamase-positive ESBL-negative Klebsiella pneumoniae E507 assessed as mutant prevention concentration after overnight incubation; procedure, shortened: as §1
Klebsiella pneumoniae [29] = assay: Antibacterial activity against beta-lactamase-positive ESBL-positive Klebsiella pneumoniae E453 incubated up to 7 days by agar dilution method; details: E453, 168 h; procedure, shortened: as §2
Escherichia coli [30] = assay: Antibacterial activity against beta-lactamase-positive ESBL-positive Escherichia coli E459 incubated up to 7 days by agar dilution method; details: E459, 168 h; procedure, shortened: as §2
Escherichia coli [31] = assay: Antibacterial activity against beta-lactamase-negative Escherichia coli E408 assessed as mutant prevention concentration after overnight incubation
Escherichia coli [32] = assay: Antibacterial activity against beta-lactamase-positive ESBL-positive Escherichia coli E458 incubated up to 7 days by agar dilution method; details: E458, 168 h; procedure, shortened: as §2
Escherichia coli [33] = assay: Antibacterial activity against beta-lactamase-positive ESBL-positive Escherichia coli E458 assessed as mutant prevention concentration after overnight incubation; procedure, shortened: as §1
Escherichia coli [34] = assay: Antibacterial activity against beta-lactamase-negative Escherichia coli E347 assessed as mutant prevention concentration after overnight incubation
Escherichia coli [35] = assay: Antibacterial activity against beta-lactamase-positive ESBL-negative Escherichia coli E430 assessed as mutant prevention concentration after overnight incubation; procedure, shortened: as §1
Klebsiella pneumoniae [36] = assay: Antibacterial activity against beta-lactamase-positive ESBL-negative Klebsiella pneumoniae E474 incubated up to 7 days by agar dilution method; details: E474, 168 h
Acinetobacter baumannii [37] = assay: Antibacterial activity against Acinetobacter baumannii A911 assessed as mutant prevention concentration after overnight incubation
Escherichia coli [38] = assay: Antibacterial activity against beta-lactamase-negative Escherichia coli E424 assessed as mutant prevention concentration after overnight incubation
Pseudomonas aeruginosa [39] = assay: Antibacterial activity against Pseudomonas aeruginosa P352 assessed as mutant prevention concentration after overnight incubation
Acinetobacter baumannii [40] = assay: Antibacterial activity against Acinetobacter baumannii A894 assessed as mutant prevention concentration after overnight incubation
Escherichia coli [41] = assay: Antibacterial activity against beta-lactamase-positive ESBL-positive Escherichia coli E452 incubated up to 7 days by agar dilution method; details: E452, 168 h; procedure, shortened: as §2
Klebsiella pneumoniae [42] = assay: Antibacterial activity against beta-lactamase-positive ESBL-positive Klebsiella pneumoniae E457 assessed as mutant prevention concentration after overnight incubation; procedure, shortened: as §1
Klebsiella pneumoniae [43] = assay: Antibacterial activity against beta-lactamase-positive ESBL-positive Klebsiella pneumoniae E478 assessed as mutant prevention concentration after overnight incubation; procedure, shortened: as §1
Escherichia coli [44] = assay: Antibacterial activity against beta-lactamase-negative Escherichia coli E409 assessed as mutant prevention concentration after overnight incubation
Acinetobacter baumannii [45] = assay: Antibacterial activity against Acinetobacter baumannii A848 assessed as mutant prevention concentration after overnight incubation
Pseudomonas aeruginosa [46] = assay: Antibacterial activity against Pseudomonas aeruginosa P349 assessed as mutant prevention concentration after overnight incubation
Klebsiella pneumoniae [47] = assay: Antibacterial activity against beta-lactamase-negative Klebsiella pneumoniae E420 assessed as mutant prevention concentration after overnight incubation; procedure, shortened: as §1

## C[C@@H](O)[C@H]1C(=O)N2C(C(=O)O)=C(S[C@@H]3CN[C@H](C(=O)N(C)C)C3)[C@H](C)[C@H]12 [MEROPENEM]
Klebsiella pneumoniae [1]
  MPC: 32 µg/mL
Acinetobacter baumannii [2]
  MPC: 1 µg/mL
Klebsiella pneumoniae [3]
  MIC: 4 µg/mL (≈ 10.4 µM)
Klebsiella pneumoniae [4]
  MIC: 2 µg/mL (≈ 5.22 µM)
Escherichia coli [5]
  MIC: 0.03 µg/mL (≈ 0.0782 µM)
Pseudomonas aeruginosa [6]
  MPC: >4 µg/mL
Acinetobacter baumannii [7]
  MPC: 32 µg/mL
Klebsiella pneumoniae [8]
  MIC: 0.03 µg/mL (≈ 0.0782 µM)
Acinetobacter baumannii [9]
  MPC: 2 µg/mL
Pseudomonas aeruginosa [10]
  MPC: 16 µg/mL
Pseudomonas aeruginosa [11]
  MPC: 8 µg/mL
Pseudomonas aeruginosa [12]
  MPC: 32 µg/mL
Pseudomonas aeruginosa [13]
  MPC: >8 µg/mL
Escherichia coli [14]
  MIC: 0.03 µg/mL (≈ 0.0782 µM)
Escherichia coli [15]
  MIC: 0.03 µg/mL (≈ 0.0782 µM)
Acinetobacter baumannii [16]
  MPC: 8 µg/mL
Klebsiella pneumoniae [17]
  MPC: 0.125 µg/mL
Klebsiella pneumoniae [18]
  MIC: 0.06 µg/mL (≈ 0.156 µM)
Klebsiella pneumoniae [19]
  MPC: 16 µg/mL
Escherichia coli [20]
  MPC: 0.25 µg/mL
Escherichia coli [21]
  MIC: 0.5 µg/mL (≈ 1.3 µM)
Klebsiella pneumoniae [22]
  MIC: 2 µg/mL (≈ 5.22 µM)
Acinetobacter baumannii [23]
  MPC: 8 µg/mL
Escherichia coli [24]
  MIC: 0.03 µg/mL (≈ 0.0782 µM)
Acinetobacter baumannii [25]
  MPC: 4 µg/mL
Escherichia coli [26]
  MPC: 0.06 µg/mL
Klebsiella pneumoniae [27]
  MPC: 0.06 µg/mL
Klebsiella pneumoniae [28]
  MPC: >64 µg/mL
Klebsiella pneumoniae [29]
  MIC: 0.06 µg/mL (≈ 0.156 µM)
Escherichia coli [30]
  MIC: 0.03 µg/mL (≈ 0.0782 µM)
Escherichia coli [31]
  MPC: 0.06 µg/mL
Escherichia coli [32]
  MIC: 0.03 µg/mL (≈ 0.0782 µM)
Escherichia coli [33]
  MPC: 0.125 µg/mL
Escherichia coli [34]
  MPC: 0.06 µg/mL
Escherichia coli [35]
  MPC: 0.125 µg/mL
Klebsiella pneumoniae [36]
  MIC: 4 µg/mL (≈ 10.4 µM)
Acinetobacter baumannii [37]
  MPC: 8 µg/mL
Escherichia coli [38]
  MPC: 0.06 µg/mL
Pseudomonas aeruginosa [39]
  MPC: 8 µg/mL
Acinetobacter baumannii [40]
  MPC: 2 µg/mL
Escherichia coli [41]
  MIC: 0.03 µg/mL (≈ 0.0782 µM)
Klebsiella pneumoniae [42]
  MPC: 0.125 µg/mL
Klebsiella pneumoniae [43]
  MPC: 8 µg/mL
Escherichia coli [44]
  MPC: 0.06 µg/mL
Acinetobacter baumannii [45]
  MPC: 32 µg/mL
Pseudomonas aeruginosa [46]
  MPC: 16 µg/mL
Klebsiella pneumoniae [47]
  MPC: 0.06 µg/mL
